Results published in ChEMBL document CHEMBL2331542, “Synthesis and in vitro antibacterial activity of quinolone/naphthyridone derivatives containing 3-alkoxyimino-4-(methyl)aminopiperidine scaffolds” (2013).
Values after ≈ are worked out from the molar mass of the structure shown.

Key:
Assay type in all cases: functional
[1] = test system: Staphylococcus aureus; assay: Antibacterial activity against methicillin-sensitive Staphylococcus aureus isolate 12-7
In short: (§1)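 MIC determined in vitro by a standard technique and defined as the lowest compound concentration giving complete inhibition of bacterial growth. The Gram-positive and Gram-negative panels were tested alongside gemifloxacin, levofloxacin and ciprofloxacin reference drugs.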

[2] = test system: Staphylococcus aureus; assay: Antibacterial activity against methicillin-resistant Staphylococcus aureus isolate 12-3
In short: (§2)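 MIC determined in vitro by standard techniques, defined as the lowest compound concentration giving complete inhibition of bacterial growth. Gemifloxacin, levofloxacin and ciprofloxacin were tested alongside as reference drugs.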

[3] = test system: Staphylococcus epidermidis; assay: Antibacterial activity against methicillin-sensitive Staphylococcus epidermidis isolate 12-3; in short: as §1
[4] = test system: Klebsiella pneumoniae; assay: Antibacterial activity against Klebsiella pneumoniae isolate 12-2; in short: as §1
[5] = test system: Klebsiella pneumoniae; assay: Antibacterial activity against extended-spectrum beta-lactamase-producing Klebsiella pneumoniae isolate 12-4; in short: as §1
[6] = test system: Staphylococcus aureus; assay: Antibacterial activity against Staphylococcus aureus […]; in short: as §1
[7] = test system: Streptococcus pneumoniae; assay: Antibacterial activity against Streptococcus pneumoniae isolate 12-2; in short: as §1
[8] = test system: Escherichia coli; assay: Antibacterial activity against extended-spectrum beta-lactamase-producing Escherichia coli isolate 12-4; in short: as §1
[9] = test system: Klebsiella pneumoniae; assay: Antibacterial activity against extended-spectrum beta-lactamase-producing Klebsiella pneumoniae isolate 12-1; in short: as §1
[10] = test system: Staphylococcus aureus; assay: Antibacterial activity against methicillin-resistant Staphylococcus aureus isolate 12-15; in short: as §2
[11] = test system: Escherichia coli; assay: Antibacterial activity against extended-spectrum beta-lactamase-producing Escherichia coli isolate 12-2; in short: as §1
[12] = test system: Streptococcus pneumoniae; assay: Antibacterial activity against Streptococcus pneumoniae isolate 12-5; in short: as §1
[13] = test system: Staphylococcus epidermidis; assay: Antibacterial activity against methicillin-resistant Staphylococcus epidermidis isolate 12-35; in short: as §2
[14] = test system: Escherichia coli; assay: Antibacterial activity against Escherichia coli isolate 12-5; in short: as §1
[15] = test system: Pseudomonas aeruginosa; assay: Antibacterial activity against Pseudomonas aeruginosa ATCC 27853; in short: as §1
[16] = test system: Staphylococcus aureus; assay: Antibacterial activity against methicillin-sensitive Staphylococcus aureus isolate 12-10; in short: as §1
[17] = test system: Escherichia coli; assay: Antibacterial activity against Escherichia coli ATCC 25922; in short: as §1
[18] = test system: Escherichia coli; assay: Antibacterial activity against extended-spectrum beta-lactamase-producing Escherichia coli isolate 12-1; in short: as §1
[19] = test system: Escherichia coli; assay: Antibacterial activity against Escherichia coli isolate 12-1; in short: as §1
[20] = test system: Escherichia coli; assay: Antibacterial activity against Escherichia coli isolate 12-4; in short: as §1
[21] = test system: Pseudomonas aeruginosa; assay: Antibacterial activity against Pseudomonas aeruginosa isolate 12-1; in short: as §1
[22] = test system: Pseudomonas aeruginosa; assay: Antibacterial activity against Pseudomonas aeruginosa isolate 12-2; in short: as §1
[23] = test system: Staphylococcus epidermidis; assay: Antibacterial activity against methicillin-resistant Staphylococcus epidermidis isolate 12-33; in short: as §2
[24] = test system: Staphylococcus epidermidis; assay: Antibacterial activity against methicillin-resistant Staphylococcus epidermidis isolate 12-5; in short: as §2
[25] = test system: Klebsiella pneumoniae; assay: Antibacterial activity against extended-spectrum beta-lactamase-producing Klebsiella pneumoniae isolate 12-2; in short: as §1
[26] = test system: Klebsiella pneumoniae; assay: Antibacterial activity against Klebsiella pneumoniae isolate 12-4; in short: as §1
[27] = test system: Klebsiella pneumoniae; assay: Antibacterial activity against Klebsiella pneumoniae isolate 12-1; in short: as §1
[28] = test system: Staphylococcus epidermidis; assay: Antibacterial activity against methicillin-sensitive Staphylococcus epidermidis isolate 12-1; in short: as §1
[29] = test system: Staphylococcus aureus; assay: Antibacterial activity against methicillin-resistant Staphylococcus aureus isolate 12-13; in short: as §2
[30] = test system: Staphylococcus aureus; assay: Antibacterial activity against methicillin-sensitive Staphylococcus aureus isolate 12-6; in short: as §1
[31] = test system: Staphylococcus epidermidis; assay: Antibacterial activity against methicillin-sensitive Staphylococcus epidermidis isolate 12-2; in short: as §1

`CNC1CCN(c2c(F)cc3c(=O)c(C(=O)O)cn4c3c2OC[C@@H]4C)C/C1=N\OC` (stereo partly drawn) gave an MIC [1] of 1 µg/mL (≈ 2.39 µM), an MIC [2] of 1 µg/mL (≈ 2.39 µM) and an MIC [3] of 0.5 µg/mL (≈ 1.19 µM). It also gave an MIC [4] of 1 µg/mL (≈ 2.39 µM), an MIC [5] of 0.5 µg/mL (≈ 1.19 µM) and an MIC [6] of 0.25 µg/mL (≈ 0.597 µM). For the same molecule, the MIC [7] was 1 µg/mL (≈ 2.39 µM), the MIC [8] was 16 µg/mL (≈ 38.2 µM) and the MIC [9] was 16 µg/mL (≈ 38.2 µM). The MIC [10] was 1 µg/mL (≈ 2.39 µM), the MIC [11] was greater than 128 µg/mL and the MIC [12] was 1 µg/mL (≈ 2.39 µM). For the same molecule, the MIC [13] was 0.125 µg/mL (≈ 0.299 µM), the MIC [14] was 128 µg/mL (≈ 306 µM) and the MIC [15] was 4 µg/mL (≈ 9.56 µM). For the same molecule, the MIC [16] was 0.25 µg/mL (≈ 0.597 µM), the MIC [17] was 0.25 µg/mL (≈ 0.597 µM) and the MIC [18] was 128 µg/mL (≈ 306 µM). The MIC [19] was 8 µg/mL (≈ 19.1 µM), the MIC [20] was 128 µg/mL (≈ 306 µM) and the MIC [21] was 8 µg/mL (≈ 19.1 µM). For the same molecule, the MIC [22] was 8 µg/mL (≈ 19.1 µM), the MIC [23] was less than 0.008 µg/mL and the MIC [24] was 0.125 µg/mL (≈ 0.299 µM). It also gave an MIC [25] of 16 µg/mL (≈ 38.2 µM), an MIC [26] of 0.5 µg/mL (≈ 1.19 µM) and an MIC [27] of 1 µg/mL (≈ 2.39 µM). It also gave an MIC [28] of 0.5 µg/mL (≈ 1.19 µM), an MIC [29] of 1 µg/mL (≈ 2.39 µM) and an MIC [30] of 0.25 µg/mL (≈ 0.597 µM). For the same molecule, the MIC [31] was 2 µg/mL (≈ 4.78 µM).
For `CCO/N=C1\CN(c2c(F)cc3c(=O)c(C(=O)O)cn(C4CC4)c3c2F)CCC1NC` (stereo not drawn), the MIC [1] was 128 µg/mL (≈ 295 µM), the MIC [2] was 0.5 µg/mL (≈ 1.15 µM) and the MIC [3] was 0.5 µg/mL (≈ 1.15 µM). It also gave an MIC [4] of 1 µg/mL (≈ 2.3 µM), an MIC [5] greater than 128 µg/mL and an MIC [6] of 0.5 µg/mL (≈ 1.15 µM). The MIC [7] was 0.5 µg/mL (≈ 1.15 µM), the MIC [8] was 16 µg/mL (≈ 36.8 µM) and the MIC [9] was 16 µg/mL (≈ 36.8 µM). For the same molecule, the MIC [10] was 0.5 µg/mL (≈ 1.15 µM), the MIC [11] was greater than 128 µg/mL and the MIC [12] was 1 µg/mL (≈ 2.3 µM). It also gave an MIC [13] of 1 µg/mL (≈ 2.3 µM), an MIC [14] greater than 128 µg/mL and an MIC [15] of 16 µg/mL (≈ 36.8 µM). The MIC [16] was 0.125 µg/mL (≈ 0.288 µM), the MIC [17] was 16 µg/mL (≈ 36.8 µM) and the MIC [18] was greater than 128 µg/mL. It also gave an MIC [19] of 8 µg/mL (≈ 18.4 µM), an MIC [20] greater than 128 µg/mL and an MIC [21] of 16 µg/mL (≈ 36.8 µM). For the same molecule, the MIC [22] was 16 µg/mL (≈ 36.8 µM), the MIC [23] was 1 µg/mL (≈ 2.3 µM) and the MIC [24] was 1 µg/mL (≈ 2.3 µM). The MIC [25] was 16 µg/mL (≈ 36.8 µM), the MIC [26] was 1 µg/mL (≈ 2.3 µM) and the MIC [27] was 2 µg/mL (≈ 4.6 µM). For the same molecule, the MIC [28] was 0.5 µg/mL (≈ 1.15 µM), the MIC [29] was 0.5 µg/mL (≈ 1.15 µM) and the MIC [30] was 0.5 µg/mL (≈ 1.15 µM). It also gave an MIC [31] of 1 µg/mL (≈ 2.3 µM).
For `CO/N=C1\CN(c2c(F)cc3c(=O)c(C(=O)O)cn(C4CC4)c3c2OC)CCC1N` (stereo not drawn), the MIC [1] was 8 µg/mL (≈ 19.1 µM), the MIC [2] was 0.25 µg/mL (≈ 0.597 µM) and the MIC [3] was 0.25 µg/mL (≈ 0.597 µM). It also gave an MIC [4] of 2 µg/mL (≈ 4.78 µM), an MIC [5] of 64 µg/mL (≈ 153 µM) and an MIC [6] of 0.06 µg/mL (≈ 0.143 µM). The MIC [7] was 0.25 µg/mL (≈ 0.597 µM), the MIC [8] was 16 µg/mL (≈ 38.2 µM) and the MIC [9] was 8 µg/mL (≈ 19.1 µM). The MIC [10] was 0.25 µg/mL (≈ 0.597 µM), the MIC [11] was 64 µg/mL (≈ 153 µM) and the MIC [12] was 2 µg/mL (≈ 4.78 µM). The MIC [13] was 0.25 µg/mL (≈ 0.597 µM), the MIC [14] was 64 µg/mL (≈ 153 µM) and the MIC [15] was 4 µg/mL (≈ 9.56 µM). The MIC [16] was 0.125 µg/mL (≈ 0.299 µM), the MIC [17] was 4 µg/mL (≈ 9.56 µM) and the MIC [18] was 64 µg/mL (≈ 153 µM). For the same molecule, the MIC [19] was 2 µg/mL (≈ 4.78 µM), the MIC [20] was 128 µg/mL (≈ 306 µM) and the MIC [21] was 16 µg/mL (≈ 38.2 µM). For the same molecule, the MIC [22] was 16 µg/mL (≈ 38.2 µM), the MIC [23] was 2 µg/mL (≈ 4.78 µM) and the MIC [24] was 0.25 µg/mL (≈ 0.597 µM). For the same molecule, the MIC [25] was 16 µg/mL (≈ 38.2 µM), the MIC [26] was 0.5 µg/mL (≈ 1.19 µM) and the MIC [27] was 2 µg/mL (≈ 4.78 µM). For the same molecule, the MIC [28] was 0.25 µg/mL (≈ 0.597 µM), the MIC [29] was 0.25 µg/mL (≈ 0.597 µM) and the MIC [30] was 0.25 µg/mL (≈ 0.597 µM). For the same molecule, the MIC [31] was 0.5 µg/mL (≈ 1.19 µM).
